Nine compounds from ChEMBL document CHEMBL1140765, “Synthesis and biological evaluation of 2-trifluoromethyl/sulfonamido-5,6-diaryl substituted imidazo[2,1-b]-1,3,4-thiadiazoles: a novel class of cyclooxygenase-2 inhibitors” (Bioorg Med Chem, 2008) can be followed below.

In general, inhibition refers to the percentage by which the read-out fell short of the control. Broadly, the IC50 is the concentration that inhibits the measured activity by half.

In assay [1] the target is T1, Prostaglandin G/H synthase 1 (Ovis aries) (UniProt P05979).
T1 sequence (whole entry): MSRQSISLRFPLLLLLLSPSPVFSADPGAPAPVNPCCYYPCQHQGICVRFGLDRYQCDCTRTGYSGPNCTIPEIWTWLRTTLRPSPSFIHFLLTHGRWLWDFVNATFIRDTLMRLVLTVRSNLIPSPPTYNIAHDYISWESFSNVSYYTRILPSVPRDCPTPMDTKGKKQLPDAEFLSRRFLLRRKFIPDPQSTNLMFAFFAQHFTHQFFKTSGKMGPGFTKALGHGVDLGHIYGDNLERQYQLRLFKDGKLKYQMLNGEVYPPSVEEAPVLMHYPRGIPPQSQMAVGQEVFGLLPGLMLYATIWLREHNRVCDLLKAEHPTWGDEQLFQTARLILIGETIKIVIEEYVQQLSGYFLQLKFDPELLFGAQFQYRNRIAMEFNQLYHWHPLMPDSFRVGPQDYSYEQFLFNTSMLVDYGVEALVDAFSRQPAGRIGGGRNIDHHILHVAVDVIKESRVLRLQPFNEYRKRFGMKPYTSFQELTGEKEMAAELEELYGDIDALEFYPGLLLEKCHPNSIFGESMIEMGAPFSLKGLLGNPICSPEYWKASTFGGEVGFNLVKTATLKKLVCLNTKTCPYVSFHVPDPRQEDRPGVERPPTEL
Nature of the assay: Inhibition of ovine COX1 at 10 uM. The method in brief:
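Ovine COX-1 activity was measured with a colorimetric inhibitor assay kit that reads the enzyme's peroxidase component. Oxidized TMPD was monitored at 590 nm during reduction of PGG2 to PGH2. Runs were done in duplicate.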

Assay [2] has as its system Rattus norvegicus. Nature of the assay: Antiinflammatory activity in Albino rat assessed as reduction of carrageenan-induced paw edema volume at 10 mg/kg, po after 2 hrs. It is filed as functional. The arrangement: scale not given: the % may be the effect or the level left. The method in brief: (§1)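 Male albino rats, six per group, were dosed orally. One hour later they received a subplantar injection of 0.05 mL of 1% carrageenan in 0.9% sterile solution into the left hind paw. Paw volume was read by digital plethysmometer at 0, 2 and 4 h. Percent reduction was calculated as (1 − treated/vehicle control edema volume) × 100, and values are given as mean ± SE.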
A general note: The carrageenan paw model is a standard test of acute inflammation.

The test system of assay [3] is Rattus norvegicus. Nature of the assay: Antiinflammatory activity in Albino rat assessed as reduction of carrageenan-induced paw edema volume at 10 mg/kg, po after 4 hrs. It is filed as functional. The arrangement: scale not given: the % may be the effect or the level left. In a few lines: as §1
Assay [4] has as its target T2, Prostaglandin G/H synthase 1 (Ovis aries, UniProt P05979).
T2 sequence (P05979 whole entry): T1 sequence (whole entry)
Nature of the assay: Inhibition of ovine COX1. In a few lines:
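Ovine enzyme, colorimetric kit assay read through the peroxidase component: oxidised TMPD appearing during PGG2 to PGH2 reduction monitored at 590 nm; values reported as IC50 in µM, duplicate experiments.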

Where only a bound is given, the exact number is not on record here.

Turning to `COc1ccc(-c2nc3sc(C(F)(F)F)nn3c2-c2ccc(OC)cc2)cc1`, the inhibition in assay [1] was determined as 15.5%. Moreover, the Activity in the assay with Rattus norvegicus [2] is 38.03%; with Rattus norvegicus [3], 48.78%.

For the compound `COc1ccc(-c2c(-c3ccc(SC)cc3)nc3sc(C(F)(F)F)nn23)cc1`, the inhibition in assay [1] is 10.5%. Moreover, the Activity with Rattus norvegicus [2] is given as 42.38%; in the assay with Rattus norvegicus [3] it was 66.16%.

`COc1ccc(-c2c(-c3ccc(S(C)(=O)=O)cc3)nc3sc(S(N)(=O)=O)nn23)cc1`: the inhibition in assay [1] is 13.3%. Moreover, the IC50 in assay [4] is greater than 50 µM. Further, the values for the Activity in the assay on Rattus norvegicus [2] and with Rattus norvegicus [3] were 54.28% and 61.29%, respectively.

On to `COc1ccc(-c2nc3sc(S(N)(=O)=O)nn3c2-c2ccc(OC)cc2)cc1`, for which the inhibition in assay [1] was 28.1%. For the same compound, the Activity in the assay with Rattus norvegicus [2] is 24.68%; in the assay with Rattus norvegicus [3], 37.05%.

Turning to `Cc1ccc(-c2cc(C(F)(F)F)nn2-c2ccc(S(N)(=O)=O)cc2)cc1` [CELECOXIB], the Activity in the assay on Rattus norvegicus [2] is given as 48.31%; in the assay on Rattus norvegicus [3] it was 64.83%.

In assay [1], `COc1ccc(-c2c(-c3ccccc3)nc3sc(C(F)(F)F)nn23)cc1` displayed an inhibition of 30.6%. The Activity in the assay on Rattus norvegicus [2] turned out to be 29.62%; in the assay with Rattus norvegicus [3], 42.32%.

`COc1ccc(-c2c(-c3ccc(F)cc3)nc3sc(S(N)(=O)=O)nn23)cc1` registered an inhibition in assay [1] of 12.9%. Also, the values for the Activity in the assay with Rattus norvegicus [2] and in the assay on Rattus norvegicus [3] were 43.49% and 51.72%, respectively.

With `CS(=O)(=O)c1ccc(-c2nc3sc(C(F)(F)F)nn3c2-c2ccccc2)cc1`, the inhibition in assay [1] turned out to be 8.6%. The compound also yielded an IC50 in assay [4] greater than 50 µM. In addition, the Activity is 46.73% in the assay with Rattus norvegicus [2] and 70.09% in the assay on Rattus norvegicus [3].

Compound `CSc1ccc(-c2nc3sc(C(F)(F)F)nn3c2-c2ccccc2)cc1` showed an inhibition in assay [1] of 14.2%. Besides, the Activity in the assay on Rattus norvegicus [2] is on record as 37.64%; in the assay on Rattus norvegicus [3], 54.16%.
